Reference: ChEMBL document CHEMBL1143400, “A diarylquinoline drug active on the ATP synthase of Mycobacterium tuberculosis” (Science, 2005)

Legend:
[1] = system: Mus musculus; assay: Toxicity in Mycobacterium tuberculosis H37Rv infected Swiss mouse at 75 mg/kg 5 times weekly for 4 weeks; format: organism-based; set-up: dose 75 mg/kg; conditions: in vivo, 672 h
[2] = system: Mus musculus; assay: Toxicity in Mycobacterium tuberculosis H37Rv infected Swiss mouse at 100 mg/kg 5 times weekly for 4 weeks; format: organism-based; set-up: dose 100 mg/kg; conditions: in vivo, 672 h
[3] = system: Mycobacterium tuberculosis; assay: Antimycobacterial activity against Mycobacterium tuberculosis H37Rv infected Swiss mouse assessed as reduction of bacterial count in lungs at 75 mg/kg 5 times weekly for 4 weeks; format: functional
Outline: (§1)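 Nonestablished infection model in mice. Oral dosing began the day after inoculation, given 5 times per week for 4 weeks; one 12.5 mg/kg group was dosed once weekly. Mice were killed on day 28 and lung and spleen CFU counted, with untreated controls taken at day 1. Means ± SD; pairwise comparisons by Bonferroni's method.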

[4] = system: Mycobacterium tuberculosis; assay: Antimycobacterial activity against Mycobacterium tuberculosis H37Rv infected Swiss mouse assessed as reduction of bacterial count in spleen at 100 mg/kg 5 times weekly for 4 weeks; format: functional; outline: as §1
[5] = system: Mycobacterium tuberculosis; assay: Antimycobacterial activity against Mycobacterium tuberculosis H37Rv infected Swiss mouse assessed as spleen weight at 50 mg/kg 5 times weekly for 4 weeks; format: functional
[6] = system: Mycobacterium tuberculosis; assay: Antimycobacterial activity against Mycobacterium tuberculosis H37Rv infected Swiss mouse assessed as reduction of bacterial count in spleen at 75 mg/kg 5 times weekly for 4 weeks; format: functional; outline: as §1
[7] = system: Mycobacterium tuberculosis; assay: Antimycobacterial activity against Mycobacterium tuberculosis H37Rv infected Swiss mouse assessed as reduction of bacterial count in lungs at 50 mg/kg 5 times weekly for 4 weeks; format: functional; outline: as §1
[8] = system: Mus musculus; assay: Toxicity in Mycobacterium tuberculosis H37Rv infected Swiss mouse at 25 mg/kg 5 times weekly for 4 weeks; format: organism-based; set-up: dose 25 mg/kg; conditions: in vivo, 672 h
[9] = system: Mycobacterium tuberculosis; assay: Antimycobacterial activity against Mycobacterium tuberculosis H37Rv infected Swiss mouse assessed as reduction of bacterial count in lungs at 100 mg/kg 5 times weekly for 4 weeks; format: functional; outline: as §1
[10] = system: Mus musculus; assay: Toxicity in Mycobacterium tuberculosis H37Rv infected Swiss mouse at 12.5 mg/kg 5 times weekly for 4 weeks; format: organism-based; set-up: dose 12.5 mg/kg; conditions: in vivo, 672 h
[11] = system: Mycobacterium tuberculosis; assay: Antimycobacterial activity against Mycobacterium tuberculosis H37Rv infected Swiss mouse assessed as spleen weight at 75 mg/kg 5 times weekly for 4 weeks; format: functional
[12] = system: Mycobacterium tuberculosis; assay: Antimycobacterial activity against Mycobacterium tuberculosis H37Rv infected Swiss mouse assessed as reduction of bacterial count in spleen at 50 mg/kg 5 times weekly for 4 weeks; format: functional; outline: as §1
[13] = system: Mycobacterium tuberculosis; assay: Antimycobacterial activity against Mycobacterium tuberculosis H37Rv infected Swiss mouse assessed as spleen weight at 100 mg/kg 5 times weekly for 4 weeks; format: functional
[14] = system: Mus musculus; assay: Toxicity in Mycobacterium tuberculosis H37Rv infected Swiss mouse at 50 mg/kg 5 times weekly for 4 weeks; format: organism-based; set-up: dose 50 mg/kg; conditions: in vivo, 672 h
[15] = system: Plasma; assay: Drug level in human plasma; format: ADME, cell-free
[16] = system: Mycobacterium tuberculosis; assay: Antimycobacterial activity against Mycobacterium tuberculosis H37Rv infected Swiss mouse assessed as spleen weight at 10 mg/kg after 12 days of infection weekly 5 times for 8 weeks; format: functional
[17] = system: Mycobacterium tuberculosis; assay: Antimycobacterial activity against Mycobacterium tuberculosis H37Rv infected Swiss mouse assessed as reduction of bacterial count in spleen at 10 mg/kg after 12 days infection weekly 5 times for 1 month; format: functional
[18] = system: Mycobacterium tuberculosis; assay: Antimycobacterial activity against Mycobacterium tuberculosis H37Rv infected Swiss mouse assessed as reduction of bacterial count in lungs at 10 mg/kg after 12 days of infection weekly 5 times for 8 weeks; format: functional
Outline: (§2)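 Established infection model in mice. Treatment started 12 to 14 days after inoculation, given 5 times per week. Mice were killed on day 12 just before treatment, on day 42 (1 month of therapy) and on day 70 (2 months), and lung CFU counted. Means ± SD; pairwise comparisons by Bonferroni's method.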

[19] = system: Mycobacterium tuberculosis; assay: Antimycobacterial activity against Mycobacterium tuberculosis H37Rv infected Swiss mouse assessed as reduction of bacterial count in lungs at 10 mg/kg after 12 days infection weekly 5 times for 1 month; format: functional; outline: as §2
[20] = system: Mycobacterium tuberculosis; assay: Antimycobacterial activity against Mycobacterium tuberculosis H37Rv infected Swiss mouse assessed as spleen weight at 10 mg/kg after 12 days infection weekly 5 times for 1 month; format: functional
[21] = system: Mycobacterium tuberculosis; assay: Antimycobacterial activity against Mycobacterium tuberculosis H37Rv infected Swiss mouse assessed as spleen weight at 25 mg/kg 5 times weekly for 4 weeks; format: functional
[22] = system: Mycobacterium tuberculosis; assay: Antimycobacterial activity against Mycobacterium tuberculosis H37Rv infected Swiss mouse assessed as reduction of bacterial count in spleen at 25 mg/kg 5 times weekly for 4 weeks; format: functional; outline: as §1
[23] = system: Mycobacterium tuberculosis; assay: Antimycobacterial activity against Mycobacterium tuberculosis H37Rv infected Swiss mouse assessed as reduction of bacterial count in lungs at 25 mg/kg 5 times weekly for 4 weeks; format: functional; outline: as §1

## COc1nc2ccc(Br)cc2cc1[C@@H](c1ccccc1)[C@@](O)(CCN(C)C)c1ccccc1
[1]
  Activity: Non-toxic
[2]
  Activity: Non-toxic
[3]
  log10cfu: 6.03
[4]
  log10cfu: 5.68
[5]
  Activity: 410 mg
[6]
  log10cfu: 5.72
[7]
  log10cfu: 6.4
[8]
  Activity: Non-toxic
[9]
  log10cfu: 6.1
[10]
  Activity: Non-toxic
[11]
  Activity: 390 mg
[12]
  log10cfu: 5.78
[13]
  Activity: 424 mg
[14]
  Activity: Non-toxic

## CO[C@H]1/C=C/O[C@@]2(C)Oc3c(C)c(O)c4c(O)c(c(/C=N/N5CCN(C)CC5)c(O)c4c3C2=O)NC(=O)/C(C)=C\C=C\[C@H](C)[C@H](O)[C@@H](C)[C@@H](O)[C@@H](C)[C@H](OC(C)=O)[C@@H]1C [RIFAMPIN]
[15]
  Drug uptake: < 0.001 µg/mL
[16]
  Activity: 391 mg
[17]
  log10cfu: 4.72
[18]
  log10cfu: 1.89
[19]
  log10cfu: 4.05
[20]
  Activity: 466 mg

## NNC(=O)c1ccncc1 [ISONIAZID]
[21]
  Activity: 185 mg
[22]
  log10cfu: 3.05 mg
[23]
  log10cfu: 1.75 mg

## COc1nc2ccc(Br)cc2cc1[C@@H](c1ccccc1)[C@@](O)(CCN(C)C)c1cccc(F)c1
[3]
  log10cfu: 4.32
[4]
  log10cfu: 3.63
[5]
  Activity: 278 mg
[6]
  log10cfu: 4.04
[7]
  log10cfu: 5.2
[9]
  log10cfu: 3.63
[11]
  Activity: 197 mg
[12]
  log10cfu: 4.68
[13]
  Activity: 206 mg
